Legend:
[1] = Selectivity index, ratio of CC50 for African green monkey Vero cells to IC50 for epimastigote stage of Trypanosoma cruzi; assay type: functional
Summary of the method: (§1)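 Selectivity index was calculated as CC50 in Vero (T. cruzi) or THP-1 (L. infantum) cells divided by parasite IC50. Both values came from 72 h mammalian-cell MTT assays and the parasite assays; SI ≥ 3 was defined as parasite-selective.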

Trypanosoma cruzi [2] = experiment: Antiparasitic activity against amastigote stage of Trypanosoma cruzi infected in Vero cells assessed as parasite growth inhibition after 24 hrs by hemocytometery; assay type: functional, organism-based
Summary of the method: (§2)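 Host cells were Vero for T. cruzi (infected with tissue-derived trypomastigotes) and THP-1 (PMA-transformed, 10 ng/mL) for L. (L.) infantum (infected with late-phase promastigotes), at 1:10 cell:parasite for 24 h. Serial dilutions were given as two doses, the second on day 3 with a medium change. Read-out was % infected cells on methanol-fixed, Giemsa-stained slides (300 cells). IC50 came from sigmoidal regression; experiments in duplicate, concentrations in triplicate.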

Trypanosoma cruzi [3] = experiment: Antiparasitic activity against epimastigote stage of Trypanosoma cruzi infected in Vero cells assessed as parasite growth inhibition […] by hemocytometery; assay type: functional, organism-based
Summary of the method: (§3)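 Exponential-phase T. cruzi Sylvio X10 epimastigotes (LIT medium with hiFCS) or L. (L.) infantum MHOM/BR/74/PP75 promastigotes (RPMI 1640, hemin, HEPES, 10% hiFCS) were exposed to threefold serial dilutions (0.3–300 µg/mL) for 72 h at 28 °C. Viable parasites were counted by hemocytometer with 0.25% eosin yellow. IC50 came from sigmoidal regression, given as mean ± SD.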

[4] = Cytotoxicity against African green monkey Vero cells; assay type: cell-based; settings: chlorocebus sabaeus
Summary of the method: (§4)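 Vero monolayers or THP-1 cells (made adherent with 10 ng/mL PMA), in RPMI 1640 with 10% hiFCS, were exposed to compound (0.3–300 µg/mL) for 72 h at 37 °C, 5% CO2. Viability was measured by MTT, with formazan dissolved in DMSO and read at 580 nm. % cytotoxicity was calculated against untreated cells; CC50 came from sigmoidal regression, given as mean ± SD.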

Leishmania infantum [5] = experiment: Antiparasitic activity against amastigote stage of Leishmania infantum infected in THP1 cells assessed as parasite growth inhibition after 24 hrs by hemocytometery; assay type: functional, organism-based, THP-1; summary of the method: as §2
[6] = Selectivity index, ratio of CC50 for human THP1 cells to IC50 for promastigote stage of Leishmania infantum; assay type: functional, THP-1; summary of the method: as §1
Leishmania infantum [7] = experiment: Antiparasitic activity against promastigote stage of Leishmania infantum infected in THP1 cells assessed as parasite growth inhibition […] by hemocytometery; assay type: functional, organism-based; settings: THP-1; summary of the method: as §3
[8] = Cytotoxicity against human THP1 cells; assay type: cell-based; settings: THP-1 cells; summary of the method: as §4
Leishmania infantum [9] = experiment: Antiparasitic activity against promastigote stage of Leishmania infantum assessed as parasite growth inhibition after 72 hrs by hemocytometery
[10] = Selectivity index, ratio of CC50 for human THP1 cells to IC50 for amastigote stage of Leishmania infantum; assay type: functional, THP-1; summary of the method: as §1
[11] = Selectivity index, ratio of CC50 for African green monkey Vero cells to IC50 for amastigote stage of Trypanosoma cruzi; assay type: functional; summary of the method: as §1
[12] = Trypanosoma cruzi, Vero, 24 h, read-out: IC50
[13] = Leishmania infantum, THP-1, 24 h, read-out: IC50

IC50 (Trypanosoma cruzi [2]; [12]) [µM] | IC50 (Trypanosoma cruzi [3]) [µM] | Compound | Selectivity Index [1] | CC50 [4] [µM] | IC50 (Leishmania infantum [5]; [13]) [µM] | Selectivity Index [6] | IC50 (Leishmania infantum [7]) [µM] | CC50 [8] [µM] | IC50 (Leishmania infantum [9]) [µM] | Selectivity Index [10] | Selectivity Index [11] | IC50 (Trypanosoma cruzi [2]; vero) | IC50 (Leishmania infantum [5]; thp-1)
> 101 | 87.8 | O[C@@H]1Cc2cc(OC(F)(F)F)ccc2N[C@H](c2cccs2)C1 | 0.2 | 20.4 | > 101 | 4.4 | 13.8 | 61.5 |  |  |  |  | 
> 405 | 177 | O[C@@H]1Cc2cc(F)ccc2N[C@H](c2ccoc2)C1 | 5.9 | 1040 | > 405 | 1.9 | 365 | 689 |  |  |  |  | 
134 | 27.6 | Cc1ccsc1[C@@H]1C[C@H]2Cc3ccccc3N1O2 (racemic) | 16.4 | 453 | 368 | 6.7 |  | 377 | 56.6 | 1 | 3.4 |  | 
23.9 | 14.7 | Clc1ccc2c(c1)C[C@@H]1C[C@@H](c3ccc(Br)s3)N2O1 (racemic) | 113.4 | 1660 | 65.2 | >117.9 |  | > 1690 | 14.3 | >25.9 | 69.8 |  | 
103 | 104 | Fc1ccc2c(c1)C[C@@H]1C[C@@H](c3cccs3)N2O1 (racemic) | 13.5 | 1400 | 177 | 86.6 |  | 991 | 11.5 | 5.6 | 13.5 |  | 
330 | 102 | Cc1ccsc1[C@@H]1C[C@H]2Cc3cc(F)ccc3N1O2 (racemic) | 5.9 | 601 | 204 | 2.9 |  | 221 | 75.9 | 1.1 | 1.8 |  | 
> 415 | 92.9 | Cc1ccc([C@@H]2C[C@H]3Cc4ccccc4N2O3)o1 (racemic) | 5.7 | 533 | 398 | 14.5 |  | 394 | 27.3 | 1 |  |  | 
319 | 166 | FC(F)(F)Oc1ccc2c(c1)C[C@@H]1C[C@@H](c3ccco3)N2O1 (racemic) | 0.6 | 93.4 | 172 | 19.9 |  | 319 | 16 | 1.9 | 0.3 |  | 
212 | 89.2 | Cc1ccc([C@@H]2C[C@H]3Cc4cc(OC(F)(F)F)ccc4N2O3)o1 (racemic) | 4.6 | 414 | > 308 | 16.3 |  | 176 | 10.8 |  | 2 |  | 
131 | 22.8 | Cc1ccc([C@@H]2C[C@H](O)Cc3ccccc3N2)s1 (relative stereo) | 41.9 | 956 | > 128 | 5.5 |  | 608 | 111 |  | 7.3 |  | 
> 411 | 198 | c1csc([C@@H]2C[C@H]3Cc4ccccc4N2O3)c1 (relative stereo) | 11.6 | 2310 | 406 | 45.7 |  | 727 | 15.9 | 1.8 |  |  | 
> 408 | 219 | O[C@@H]1Cc2ccccc2N[C@H](c2cccs2)C1 (relative stereo) | 4.5 | 986 | 138 | 5.3 |  | 773 | 146 | 5.6 |  |  | 
41.5 | 47.9 | Cc1ccsc1[C@@H]1C[C@H](O)Cc2cc(Cl)ccc2N1 (relative stereo) | 4.2 | 200 | > 341 | 2.5 |  | 181 | 72.9 |  | 4.8 |  | 
123 | 164 | Cc1ccc([C@@H]2C[C@H](O)Cc3cc(F)ccc3N2)s1 (relative stereo) | 4.9 | 801 | > 120 | 18.5 | 16.9 | 312 |  |  | 6.53 |  | 
> 120 | 45.9 | Cc1ccsc1[C@@H]1C[C@H](O)Cc2cc(F)ccc2N1 (relative stereo) | 5.3 | 243 | > 120 | 28.9 | 62.5 | 1810 |  |  |  |  | 
 | 65.7 | Cc1ccc([C@@H]2C[C@H](O)Cc3cc(OC(F)(F)F)ccc3N2)s1 (relative stereo) | 0.4 | 23.9 |  | 8.6 | 11.3 | 98 |  |  |  | ND(toxic) | ND(toxic)
 | 10.7 | Cc1ccsc1[C@@H]1C[C@H](O)Cc2cc(OC(F)(F)F)ccc2N1 (relative stereo) | 2.5 | 26.7 | > 97.1 | 5.5 | 16.4 | 89.7 |  |  |  | ND(toxic) | 
> 436 | 884 | O[C@@H]1Cc2ccccc2N[C@H](c2ccco2)C1 (relative stereo) | >1.5 | > 1310 | > 436 | 0.3 | 696 | 236 |  |  |  |  | 
> 411 | 120 | Cc1ccc([C@@H]2C[C@H](O)Cc3ccccc3N2)o1 (relative stereo) | 3.1 | 370 | > 411 | 1.4 | 189 | 262 |  |  |  |  | 
323 | 61.8 | Cc1ccc([C@@H]2C[C@H](O)Cc3cc(Cl)ccc3N2)o1 (relative stereo) | 4.9 | 300 | > 361 | >9.9 | 110 | > 1080 |  |  | 0.93 |  | 
> 383 | 115 | Cc1ccc([C@@H]2C[C@H](O)Cc3cc(F)ccc3N2)o1 (relative stereo) | 7.2 | 823 | > 383 | >8.1 | 141 | > 1150 |  |  |  |  | 
> 106 | 606 | O[C@@H]1Cc2cc(OC(F)(F)F)ccc2N[C@H](c2ccco2)C1 (relative stereo) | 0.3 | 166 | > 106 | 2.9 | 45.9 | 134 |  |  |  |  | 
> 102 | 42.7 | Cc1ccc([C@@H]2C[C@H](O)Cc3cc(OC(F)(F)F)ccc3N2)o1 (relative stereo) | 1.9 | 82.1 | > 102 | 9.7 | 12.8 | 124 |  |  |  |  | 
 |  | C[C@@H]1[C@H](O)[C@@H](C)/C=C/C=C/C=C/C=C/C=C/C=C/C=C/[C@H](O[C@@H]2O[C@H](C)[C@@H](O)[C@H](N)[C@@H]2O)C[C@@H]2O[C@](O)(C[C@@H](O)C[C@@H](O)[C@H](O)CC[C@@H](O)C[C@@H](O)CC(=O)O[C@H]1C)C[C@H](O)[C@H]2C(=O)O [AMPHOTERICIN B] |  |  | 0.01 | 927.5 |  | 29.7 | 0.03 | 456.6 |  |  | 
